According to ChEMBL document CHEMBL2321691 (J Med Chem, 2013):
Active and inactive are the calls of the source. The rule behind the calls is not given here.

Tests used:
[1] = tested on: HeLa; assay: Inhibition of microtubule system in human HeLa cells at 10 nM after 18 hrs by confocal microscopic analysis; format: cell-based
Procedure, shortened: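 HeLa cells grown on poly-L-lysine coverslips and treated 18 h at 10^-8 M. Washed in HPEM (pH 6.6), fixed 15 min in 4% paraformaldehyde, permeabilized with 0.5% Triton X-100. Stained with anti-α-tubulin (1:150, 1 h), then CY3 anti-mouse IgG (1:100, 1 h, 4 °C). Imaged by confocal microscopy; representative of at least three experiments.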

[2] = tested on: HeLa; assay: Cell cycle arrest in human HeLa cells assessed as accumulation at G2/M phase at 10^-8 M incubated for 18 hrs by propidium iodide staining-based FACS flow cytometric analysis relative to control; format: functional
Procedure, shortened: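 HeLa cells treated 18 h at 10^-8 M, with untreated controls run in parallel. 2-4 x 10^5 cells fixed overnight in 70% ethanol at 4 °C, washed in PBS, then incubated 1 h at room temperature with 1 mg/mL RNAse A and 20 µg/mL propidium iodide. DNA content read by FACSCalibur flow cytometry; percentage of cells in G2/M. Representative of three experiments.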

[3] = tested on: HT-29; assay: Cytotoxicity against human HT-29 cells assessed as growth inhibition after 72 hrs by XTT assay; format: functional, cell-based; details: HT-29, 72 h
Procedure, shortened: (§1)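 Cells seeded at 1.5 x 10^3 per well (A549, HeLa, HT-29) or 3 x 10^3 (HL-60) in medium with 10% heat-inactivated FBS. Compound tested from 10-5 to 10-13 M for 72 h at 37 °C, then XTT readout. […] Triplicate wells, three experiments; mean ± S.D.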

[4] = tested on: A549; assay: Cytotoxicity against human A549 cells assessed as growth inhibition after 72 hrs by XTT assay; format: functional, cell-based; details: A549, 72 h; procedure, shortened: as §1
[5] = tested on: HeLa; assay: Cytotoxicity against human HeLa cells assessed as growth inhibition after 72 hrs by XTT assay
[6] = species on record: Bos taurus; assay: Inhibition of bovine brain tubulin polymerization at 20 uM after 30 mins by spectrophotometry
Procedure, shortened: (§2)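 Bovine brain tubulin at 1.5 mg/mL, pH 6.7, in 0.1 M MES, 1 mM EGTA, 1 mM MgCl2, 1 mM β-ME, 1.5 mM GTP with ligand. Incubated 20 °C for 30 min, then on ice 10 min. Assembly read as the A450 rise on a shift from 4 to 38 °C; inhibition is plateau minus baseline against ligand-free control. IC50 from monoexponential fits.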

[7] = Inhibition of bovine brain tubulin polymerization after 30 mins by spectrophotometry; design: species or system Bos taurus; procedure, shortened: as §2
[8] = tested on: HL-60; assay: Cytotoxicity against human HL60 cells assessed as growth inhibition after 72 hrs by XTT assay; format: functional, cell-based; details: HL-60, 72 h; procedure, shortened: as §1
[9] = tested on: HeLa; assay: Induction of apoptosis in human HeLa cells assessed as processing of procaspase-3 into the p19/p17 active form at 50 nM by Western blotting analysis; format: functional, cell-based
Procedure, shortened: (§3)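 HeLa cells given 50 nM compound for several times; untreated controls run in parallel. About 5 x 10^6 cells lysed and run on reducing SDS gels (12% for caspase-3, 8% for PARP), then blotted to nitrocellulose. Probed overnight with anti-active caspase-3 (p19/p17) or C2.10 anti-PARP (116 kDa and p85), each 1:1000. β-actin loading control; ECL detection. Three experiments.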

[10] = tested on: HeLa; assay: Induction of apoptosis in human HeLa cells assessed as accumulation of DNA at sub-G0/G1 phase incubated for 24 hrs by propidium iodide staining-based FACS flow cytometric analysis relative to control; format: functional; details: in the assay text read “72 hrs” for “24 hrs”
Procedure, shortened: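 Apoptosis counted as percentage of HeLa cells in the sub-G0/G1 peak. Cells fixed in 70% ethanol, stained 1 h with RNAse A (1 mg/mL) and propidium iodide (20 µg/mL), then read by flow cytometry. Time-course used 5-100 nM for 18-72 h.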

[11] = tested on: HeLa; assay: Induction of apoptosis in human HeLa cells at 50 nM after 72 hrs by […] analysis in presence of caspase inhibitor z-VAD-fmk relative to control; format: functional
[12] = tested on: HeLa; assay: Induction of apoptosis in human HeLa cells assessed as accumulation at sub-G0/G1 phase at 50 nM after 72 hrs by […] analysis; format: functional, cell-based
[13] = tested on: HeLa; assay: Induction of apoptosis in human HeLa cells assessed as PARP cleavage at 50 nM by Western blotting analysis; format: functional, cell-based; procedure, shortened: as §3
[14] = tested on: HeLa; assay: Induction of apoptosis in human HeLa cells at 50 nM after 72 hrs by […] analysis relative to control; format: functional

With `C=C(c1cc(OC)c(OC)c(OC)c1)c1ccc2c(c1)c(C#N)cn2C` the inhibition [1] was “Active”, the Activity [2] was >83% and the IC50 [3] was 3.9 nM. For the same compound, the IC50 [4] was 8.4 nM, the IC50 [5] was 2.9 nM and the inhibition [6] was 93%. The IC50 [7] was 1200 nM, the IC50 [8] was 1.3 nM and the Activity [9] was “Active”. The Activity [10] was 20%, the Activity [11] was 5% and the Activity [12] was “Active”. The Activity [13] was “Active” and the Activity [14] was 19.5%.
